“Also recorded” adds a separate entry of the source.
How the values were obtained:
human calpain-1 = biological target: T1, human calpain-1 (Homo sapiens, UniProt P07384); assay: Calpain-1 inhibition assay; format: biochemical; details: for Calpain-1 % Inhibition at 1 μM: 1 μM compound, three replicates, errors estimated <10%; for inhibition at 1 µM: read-out: Calpain-1 % Inhibition at 1 μM
T1 sequence (P07384 1-714): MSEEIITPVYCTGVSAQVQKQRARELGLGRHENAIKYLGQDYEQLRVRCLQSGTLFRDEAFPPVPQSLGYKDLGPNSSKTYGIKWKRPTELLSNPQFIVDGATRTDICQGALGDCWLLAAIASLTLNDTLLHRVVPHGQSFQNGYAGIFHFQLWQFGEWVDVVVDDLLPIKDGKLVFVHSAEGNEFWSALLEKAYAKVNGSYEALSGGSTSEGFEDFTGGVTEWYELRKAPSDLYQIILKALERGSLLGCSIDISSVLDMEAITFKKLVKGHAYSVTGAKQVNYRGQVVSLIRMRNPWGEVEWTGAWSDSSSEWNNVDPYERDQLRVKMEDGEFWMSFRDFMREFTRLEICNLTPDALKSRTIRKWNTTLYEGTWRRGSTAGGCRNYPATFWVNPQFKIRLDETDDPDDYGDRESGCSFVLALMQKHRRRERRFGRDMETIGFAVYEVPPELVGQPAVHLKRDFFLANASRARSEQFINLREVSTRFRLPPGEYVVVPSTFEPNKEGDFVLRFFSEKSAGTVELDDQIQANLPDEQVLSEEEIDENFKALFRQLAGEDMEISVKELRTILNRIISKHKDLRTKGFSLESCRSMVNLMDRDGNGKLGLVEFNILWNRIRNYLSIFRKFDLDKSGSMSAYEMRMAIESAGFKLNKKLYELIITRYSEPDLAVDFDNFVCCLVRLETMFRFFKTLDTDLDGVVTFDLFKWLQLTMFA
T1 sequence (P04632 1-268 partner): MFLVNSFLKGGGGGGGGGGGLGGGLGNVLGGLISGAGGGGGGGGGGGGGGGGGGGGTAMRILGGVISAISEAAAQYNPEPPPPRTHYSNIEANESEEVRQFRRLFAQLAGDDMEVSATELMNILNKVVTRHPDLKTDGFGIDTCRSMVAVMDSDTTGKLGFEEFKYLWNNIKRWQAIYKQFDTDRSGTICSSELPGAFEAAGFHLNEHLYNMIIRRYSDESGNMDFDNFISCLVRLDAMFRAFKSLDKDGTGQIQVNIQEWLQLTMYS

human cathepsin B = human cathepsin B (Homo sapiens, UniProt P07858); assay: Cathepsin B inhibition assay; format: biochemical; details: for CatB % Inhibition at 1 μM: 1 μM compound, three replicates; for inhibition at 1 µM: read-out: CatB % Inhibition at 1 μM
human cathepsin K = biological target: T2, human cathepsin K (Homo sapiens, UniProt P43235); assay: Cathepsin K inhibition assay; format: biochemical; details: for CatK % Inhibition at 1 μM: 1 μM compound, three replicates; for inhibition at 1 µM: read-out: CatK % Inhibition at 1 μM
T2 sequence (P43235 115-329): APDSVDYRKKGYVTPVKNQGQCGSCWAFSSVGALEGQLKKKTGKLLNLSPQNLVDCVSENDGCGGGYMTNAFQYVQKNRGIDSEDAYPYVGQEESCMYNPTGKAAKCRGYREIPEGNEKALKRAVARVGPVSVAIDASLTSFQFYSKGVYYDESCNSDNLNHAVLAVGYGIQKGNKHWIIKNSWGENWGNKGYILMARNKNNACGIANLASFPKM

papain = biological target: T3, papain (Carica papaya, UniProt P00784); assay: Papain inhibition assay; format: biochemical; details: for Papain % Inhibition at 1 μM: 1 μM compound, three replicates; for inhibition at 1 µM: read-out: Papain % Inhibition at 1 μM
T3 sequence (P00784 134-345): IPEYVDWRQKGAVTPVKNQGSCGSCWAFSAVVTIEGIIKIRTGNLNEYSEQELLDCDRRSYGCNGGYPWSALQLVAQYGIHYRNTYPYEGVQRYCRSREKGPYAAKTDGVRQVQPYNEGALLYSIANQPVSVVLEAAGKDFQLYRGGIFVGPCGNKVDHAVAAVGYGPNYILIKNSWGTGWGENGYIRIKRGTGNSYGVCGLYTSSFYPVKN

[1] = tested on: scopolamine-induced cognitive deficit in mice; assay: Step-through passive avoidance; format: in vivo; details: scopolamine 1 mg/kg, drug 10 mg/kg i.p.
Summary of the method: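 Mice receive scopolamine 1 mg/kg in saline by i.p. injection 30 min before training, then test compound (10 mg/kg) or vehicle 20 min before training. During training, entry into the dark compartment delivers an electric shock. The read-out is the latency to enter the dark compartment.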

[2] = human Phase 1, even at the highest doses; cited from earlier work
[3] = five Phase 1 study arms, including aged subjects; cited from earlier work

| SMILES | Calpain-1 % Inhibition at 1 μM (human calpain-1) [%] | CatB % Inhibition at 1 μM (human cathepsin B) [%] | CatK % Inhibition at 1 μM (human cathepsin K) [%] | Papain % Inhibition at 1 μM (papain) [%] | inhibition at 1 µM (human calpain-1) [%] | also measured |
| --- | --- | --- | --- | --- | --- | --- |
| CC(C)CCNC(=O)[C@H](CC(C)C)NC(=O)[C@H]1O[C@@H]1C(=O)O [Compound E-64c] | 86.0 | 99.3 | 100 | 97.6 |  |  |
| CC(C)(F)C[C@H](N[C@@H](c1ccc(-c2ccc(S(C)(=O)=O)cc2)cc1)C(F)(F)F)C(=O)NC1(C#N)CC1 [odanacatib] |  |  |  |  | 7.1 | inhibition at 1 µM (human cathepsin B): 57.2%; inhibition at 1 µM (human cathepsin K): 99.8%; inhibition at 1 µM (papain): 14.7% |
| O=C(NCc1ccc(F)cc1)C(=O)[C@H](Cc1ccccc1)NC(=O)[C@H]1CCC(=O)N1Cc1ccccc1 [Compound 1c, (R)-1-benzyl-N-((S)-4-((4-fluorobenzyl)amino)-3,4-dioxo-1-phenylbutan-2-yl)-5-oxopyrrolidine-2-carboxamide] |  |  |  |  | 98.1 | IC50 (human calpain-1): 78 ± 10 nM; inhibition at 1 µM (human cathepsin B): 11.4%; inhibition at 1 µM (human cathepsin K): 13.5%; inhibition at 1 µM (papain): 15.2%; Memory restoration in STPA, in words [1]: restored cognitive function; also recorded: restored memory |
| O=C(NC1CC1)C(=O)C(Cc1ccccc1)NC(=O)[C@H]1CCC(=O)N1Cc1ccccc1 (stereo partly shown) [ABT-957, alicapistat] |  |  |  |  |  | Measured CSF concentrations [2]: 9 to 21 nM; Treatment-associated adverse events [3]: no treatment-associated adverse events were identified |
| O=C(NCc1ccc(F)cc1)C(=O)[C@@H](Cc1ccccc1)NC(=O)[C@H]1CCC(=O)N1Cc1ccccc1 [Compound 1g, (R)-1-benzyl-N-((R)-4-((4-fluorobenzyl)amino)-3,4-dioxo-1-phenylbutan-2-yl)-5-oxopyrrolidine-2-carboxamide] |  |  |  |  | 31.8 | Calpain-1 potency in words (human calpain-1): greatly reduced potency |
| CCOC(=O)[C@H]1O[C@@H]1C(=O)N[C@@H](CC(C)C)C(=O)NCCC(C)C [Compound E-64d] |  |  |  |  |  | Memory restoration in STPA, in words [1]: restore memory |
| CCCNC(=O)[C@H]1O[C@@H]1C(=O)N[C@H](C(=O)N1CCC[C@H]1C(=O)O)[C@@H](C)CC [CA-074] | 4.72 | 100 | 70.5 | 16.8 |  |  |
| CCC(NC(=O)[C@H](CC(C)C)NC(=O)OCc1ccccc1)C(=O)C(=O)NCCCN1CCOCC1 (stereo partly shown) [AK-295] | 100 | 18.0 | 100 | 18.7 |  | Cathepsin K inhibition in words (human cathepsin K): potent inhibitor of cathepsin K |

Reference: PMC8583780 (ChemMedChem, 2020)
